In the library only some 1.7% were active in any assay of this set; here they are far more common.
VIM-2 inhibitor: inhibitors of Pseudomonas aeruginosa VIM-2 metallo-beta-lactamase; purified VIM-2, nitrocefin hydrolysis, epi-absorbance fluorescence; inhibition, % at 5.6 µM; 290,000 tested, 0.89% active;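 active = inhibition above the mean of all tested compounds plus 3 SD, cutoff set per screening run, cut at about 7.5% in these data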;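 also: red hydrolysis product quenches plate fluorescence so inhibitors raise well fluorescence; 0% = enzyme with DMSO and 100% = DMSO without enzyme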
proCasp7 act: counter-screen: procaspase-7 (human) activation; P55210; recombinant procaspase-7, Ac-DEVD-pNA absorbance 405 nm; D23A/D198A/D206A triple mutant, cannot self-cleave; scale: DMSO 0, 5 µM enzyme 100; activation, % at 8.5 µM; 330,000 tested, 0.093% active; AID 463210;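 active = percent activation above the screen-wide mean plus 3 SD, cut at about 25% in these data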
Target sequence (P55210 whole entry D23A/D198A/D206A): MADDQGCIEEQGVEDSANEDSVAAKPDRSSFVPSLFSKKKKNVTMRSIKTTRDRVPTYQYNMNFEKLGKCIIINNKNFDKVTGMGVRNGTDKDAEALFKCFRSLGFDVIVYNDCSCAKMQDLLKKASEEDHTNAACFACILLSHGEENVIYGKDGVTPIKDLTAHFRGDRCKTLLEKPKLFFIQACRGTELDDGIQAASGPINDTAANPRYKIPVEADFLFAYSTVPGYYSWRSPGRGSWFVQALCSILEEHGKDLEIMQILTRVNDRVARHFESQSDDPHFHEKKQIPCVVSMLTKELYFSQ
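System: Uncleavable procaspase-7 mutant enzyme; Amount: 2 µM procaspase-7 mutant as dispensed; Schedule: 1 h compound preincubation, 2 h substrate cleavage, 25 °C; Measured by: 405 nm absorbance of p-nitroaniline; Evaluation: percent activation from buffer-corrected 0–120 min absorbance change; Control set: low DMSO alone, high DMSO plus 5 µM PC-7.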
IMP-1 inhibitor: blocks Pseudomonas aeruginosa IMP-1 metallo-beta-lactamase; 290,000 tested, 0.45% active; purified IMP-1, nitrocefin hydrolysis, epi-absorbance fluorescence; inhibition, % at 5.6 µM;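 active = inhibition above the mean plus 3 SD of all compounds in the same screening run, cut at about 4.5% in these data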;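 also: 0% = IMP-1 with DMSO and 100% = DMSO wells lacking enzyme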
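Material – recombinant IMP-1 enzyme, purified · Amount – IMP-1 0.2 nM before substrate addition · Medium – HEPES buffer pH 7.1 with ZnSO4 and Brij 35 · Timing – 25 °C, 15 min preincubation, 25 min reaction · Measured by – plate fluorescence quenching by hydrolysis product, ex 480/em 530 nm · Read-out – percent enzyme inhibition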
procasp3 activ: activators of human procaspase-3; activation, % at 8.5 µM; P42574; 330,000 tested, 0.11% active; recombinant procaspase-3 D3A, Ac-DEVD-pNA absorbance 405 nm;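 active = activation above the mean of all tested compounds plus 3 SD, cut at about 21% in these data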;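 also: 0% = DMSO alone and 100% = DMSO wells spiked with extra 5 µM PC-3 D3A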
Target sequence (P42574 whole entry D9A/D28A/D175A): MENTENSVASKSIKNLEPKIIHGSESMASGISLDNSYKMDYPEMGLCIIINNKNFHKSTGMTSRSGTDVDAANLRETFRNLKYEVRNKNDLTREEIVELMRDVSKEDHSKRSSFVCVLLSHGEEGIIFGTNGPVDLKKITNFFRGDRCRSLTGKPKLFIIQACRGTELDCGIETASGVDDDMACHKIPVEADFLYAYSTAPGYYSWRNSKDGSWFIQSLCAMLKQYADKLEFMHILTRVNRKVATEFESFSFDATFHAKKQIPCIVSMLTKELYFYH
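assay system = Procaspase-3 D3A mutant | signal = absorbance at 405 nm, 0 and 120 min | times = 1 h preincubation plus 2 h reaction at 25 °C | repeats = single replicate | read-out = % activation between DMSO and enzyme-spiked controls | medium = Zinc-free HEPES saline buffer with Triton X-100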
PolyA inh: inhibitors of polyadenylation in S. cerevisiae; S. cerevisiae SKY197-pL101 polyadenylation reporter, beta-gal luminescence; efflux-impaired pdr1/pdr3 knockout yeast; score 100 = 6 SD above DMSO; 300,000 tested, 0.02% active; activity score, % at 12 µM;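 active = lowest replicate activity score at least 50, where 100 means six control SD above control mean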;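 also: yeast exposed to compound for 9 h at 30 °C; higher score means more reporter readthrough which indicates perturbed polyadenylation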
Neddylation inh: blocks human cullin neddylation; TR-FRET cullin neddylation, biochemical; calls only at 25 µM; 360,000 tested, 0.58% active; in the data active = inhibition above about 36%
Neddyl conf: cullin neddylation inhibition, confirmation. shares compounds with Neddylation inh. TR-FRET cullin neddylation biochemical assay. calls only at 25 µM. 1,800 tested, 13% active; in the data active = inhibition above about 40%;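 also: neddylation substrate is the cullin 1 ring ligase complex with SKP2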
Active calls of the source: *; i = inactive; . = not tested or not shown; + = active, no number.

SMILES	VIM-2 inhibitor	proCasp7 act	IMP-1 inhibitor	procasp3 activ	PolyA inh	Neddylation inh	Neddyl conf
COc1cc2c(cc1OC)-c1cc(NCc3ccccn3)nc(=O)n1CC2	-3	-17	1	-1	17	+	+
CCc1nnc2c(NCCc3ccccc3)nc3ccccc3n12	8.5*	10	-2	5	-8	i	.
O=C(N/N=C/c1cnc(N2CCCCC2)s1)c1ccc(Cl)cc1	-1	-4	-2	-5	4	+	+
CC(C)(C)C(=O)C(Oc1cccc2nonc12)n1cncn1 (stereo unspecified)	-2	3	35*	3	-12	i	.
CCc1ccc(N(C(=O)c2snc(C(N)=O)c2N)C(C(=O)NC2CCCC2)c2ccco2)cc1 (stereo unspecified)	-1	6	-2	-3	-7	+	i
Cn1cnc(C(=O)NC2CCN(C(=O)OC(C)(C)C)CC2)c1C(=O)NC1CCN(C(=O)OC(C)(C)C)CC1	.	-1	.	1	.	i	.
COCCn1c(C)cc(/C=C(\C#N)C(=O)OCC(=O)Nc2ccc(S(N)(=O)=O)cc2)c1C	.	.	.	.	.	+	+
O=C(Cc1nc(-c2cnccn2)no1)NNC(=O)Nc1ccccc1	-4	-13	-2	-16	-18	i	.
COc1ccc(/C=C2/NC(=O)CNC2=O)cc1	-3	0	-5	6	7	i	.
CCN1CCCC(NC(=O)c2cc([N+](=O)[O-])ccc2OC)C1 (stereo unspecified)	-3	7	-3	-10	0	i	.
CCCn1c(SCC(=O)NCc2ccc(OC)cc2)n[nH]c1=O	-2	0	-2	5	-14	i	.
COc1cc2sc3ccc(C#Cc4ccccn4)cc3c(=O)c2cc1OC	.	-2	.	-6	-5	i	.
Cc1cc(C)c(S(=O)(=O)N2CCN(C(=O)CCn3nc(C)c(C)c3C)CC2)c(C)c1	-1	-8	-3	-3	0	i	.
O=C(N/N=C/c1ccc(N2CCOCC2)s1)c1ccc(NS(=O)(=O)c2cccs2)cc1	-3	-6	-2	-7	6	+	+
CCCCn1c(-c2csc3ccccc23)n[nH]c1=S	-4	-25	-6	-19	.	i	.
Cc1c(Cc2ccccc2)c(=O)oc2c(C)c(OCC(=O)NCc3ccccn3)ccc12	-2	-11	-1	11	-9	i	.
O=S(=O)(Nc1nc2ccccc2nc1Nc1ccc2c(c1)OCO2)c1ccc(F)cc1	-2	2	-5	9	27	+	i
CC1CCN(Cc2c(C(=O)N/N=C/c3cc(Br)ccc3O)nnn2-c2nonc2N)CC1	-3	-79	-2	-62	-9	i	.
Oc1ccc2c(c1)oc1cc(O)ccc12	-1	1	-1	-1	6	+	i
CCOc1ccc(C2=Nc3ccccc3C(c3ccc(N4CCOCC4)cc3)=NN2)cc1	2	5	-2	0	-6	+	i
COCCN1C(=O)/C(=C/c2ccc(N3CCCC3)cc2)SC1=S	5	17	4.5*	-4	.	i	.
COc1ccc(-c2cn3cccnc3n2)cc1NC(=O)C1CCCC1	-2	-6	-4	7	23	+	i
COc1cc(-c2nnc3n(CCc4ccccc4)c(=O)c4ccccc4n23)cc(OC)c1OC	0	0	-4	10	-10	i	.
O=c1[nH]c2cc3c(cc2cc1CN(Cc1ccc2c(c1)OCO2)Cc1nnnn1CC1CCCO1)OCO3 (stereo unspecified)	-2	-35	0	-20	3	+	i
Cc1ccc(C=C(C#N)C(=O)c2ccccc2)cc1	.	.	.	.	.	i	.
SMILES	VIM-2 inhibitor	proCasp7 act	IMP-1 inhibitor	procasp3 activ	PolyA inh	Neddylation inh	Neddyl conf
COc1cc(/C=C/C(=O)NC(C)CCc2ccccc2)cc(OC)c1OC (stereo unspecified)	-3	-2	-2	5	-12	+	i
COc1cccc(-n2c(N)c(C(=O)Nc3c(C)n(C)n(-c4ccccc4)c3=O)c3nc4ccccc4nc32)c1	2	7	0	-12	20	+	i
COc1c(C)oc2cc(O)ccc2c1=O	-1	1	-3	-4	7	.	.
CCCn1c(SCC(=O)N2N=C3/C(=C/c4ccc(OC)cc4)CCCC3C2c2ccc(OC)cc2)n[nH]c1=O (stereo unspecified)	-1	-3	-3	1	-7	+	i
Cc1ccc(C)c(OCC(=O)N/N=C/c2ccc(N3CCOCC3)cc2)c1	.	.	.	.	.	+	+
O=C(NCc1ccco1)c1cc2nc(-c3ccc4c(c3)OCO4)cc(C(F)(F)F)n2n1	4	-1	-2	-3	-15	.	.
CCOc1ccc(C(=O)NCCC(=O)N2CCC3(CC2)NCCc2[nH]cnc23)cc1	-2	2	-1	3	13	i	.
Cc1cc(=O)oc2c(C)c(OC(C)C(=O)NCC3CCC(C(=O)O)CC3)ccc12 (stereo unspecified)	-2	12	-4	7	-6	i	.
CC(=O)c1sc(NC(=O)C2CC(=O)N(Cc3ccco3)C2)nc1-c1ccccc1 (stereo unspecified)	.	-1	.	-5	1	i	.
O=C(Nc1ccc(OCC(=O)N2CCN(S(=O)(=O)c3ccccc3)CC2)cc1)c1ccco1	-4	2	-3	2	21	i	.
NS(=O)(=O)c1ccc(NC(=S)NNC(=O)c2ccc(Br)o2)cc1	-7	-2	5.2*	-2	-9	i	.
O=S(=O)([N-]c1nc2ccccc2nc1-n1cc[n+](Cc2ccccc2)c1)c1ccccc1	1	3	-2	-5	3	+	+
COc1ccccc1-n1c(-c2ccc(NS(C)(=O)=O)cc2)n[nH]c1=S	5	-13	-4	0	18	+	i
O=C(Nc1ccc2nsnc2c1)C1CC1	-8	12	-1	6	-7	+	+
O=[N+]([O-])c1ccc(-n2cccn2)c(-c2nn[nH]n2)c1	-1	3	-1	2	18	i	.
N#CC1=C(S)N(c2ccccc2)C(c2ccc(-c3ccc(Cl)c(Cl)c3)o2)NC1=O (stereo unspecified)	-2	-15	5.2*	-10	1	i	.
O=C(CSc1ncn(-c2ccccc2)n1)c1cccs1	0	-3	-2	7	-8	i	.
Fc1ccccc1-c1nc2nc3ccccc3nc2n1CC1CCCO1 (stereo unspecified)	-2	-4	-1	-7	-8	+	.
O=C(OCC(=O)c1c[nH]c2ccccc12)c1ccco1	-1	5	3	3	-11	i	.
O=C(N/N=C/c1cn(-c2ccccc2)nc1-c1ccccc1)c1ccco1	-2	4	-2	-6	8	+	i
COCCn1c(=N)c(S(=O)(=O)c2ccc(Br)cc2)cc2c(=O)n3ccccc3nc21	3	-18	-1	-22	-5	+	i
